Test results reported in ChEMBL document CHEMBL1275449, “Potent in vitro antifungal activities of naturally occurring acetylenic acids” (Antimicrob Agents Chemother, 2008).
Activity calls are given as the source filed them.

Assays:
Type in all cases: functional, organism-based
Nakaseomyces glabratus [1] = experiment: Antifungal activity against Candida glabrata ATCC 90030 at 198.1 uM after 48 hrs by CLSI method
Method in brief: (§1)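 Candida inocula came from 24–72-h SD agar colonies suspended in saline. They were diluted by OD630 standard curve into RPMI 1640 (0.2% dextrose, 0.03% glutamine, 0.165 M MOPS, pH 7.0) to 1.5 × 10³ CFU/ml. Compounds were run as 11 twofold dilutions in 20% DMSO-saline, in duplicate, at 35°C for 48 h, with OD530 read before and after. Percent growth at the top concentration, IC50, MIC, and MFC (SD agar plating) were derived.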

Candida parapsilosis [2] = experiment: Antifungal activity against Candida parapsilosis ATCC 22019 at 198.1 uM after 48 hrs by CLSI method
Method in brief: (§2)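 Yeast suspensions made from 3-5 colonies off 24-72 h SD agar plates in saline. They were diluted by OD630 standard curve in RPMI 1640 (0.2% dextrose, 0.03% glutamine, 0.165 M MOPS, pH 7.0) to 1.5 × 10³ CFU/ml. Twofold dilutions (11 concentrations, 20% DMSO-saline) run in duplicate. OD530 read before and after 35°C, 48 h. Line values are top test concentrations; no-growth endpoints give MIC/MFC.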

Cryptococcus neoformans [3] = experiment: Antifungal activity against Cryptococcus neoformans ATCC 90113 at 198.1 uM after 72 hrs by CLSI method
Candida albicans [4] = experiment: Antifungal activity against Candida albicans ATCC 60193 at 187.7 uM after 48 hrs by CLSI method; method in brief: as §1
Candida albicans [5] = experiment: Antifungal activity against Candida albicans ATCC 90028 at 187.7 uM after 48 hrs by CLSI method; method in brief: as §1
Candida albicans [6] = experiment: Antifungal activity against Candida albicans ATCC 200955 at 187.7 uM after 48 hrs by CLSI method; method in brief: as §1
Candida albicans [7] = experiment: Antifungal activity against Fluconazole resistant Candida albicans isolate 17 at 187.7 uM after 48 hrs by CLSI method
Method in brief: (§3)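 Candida in CLSI broth microdilution. Saline colony suspension set to 1.5 × 10³ CFU/ml (final) in MOPS-buffered RPMI 1640, pH 7.0. Test agent given as twofold serial dilutions in 20% DMSO-saline, duplicate wells. 35°C for 48 h. Growth read as OD530 before and after incubation. Percent inhibition scored at the highest test concentration.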

Nakaseomyces glabratus [8] = experiment: Antifungal activity against Candida glabrata ATCC 90030 at 187.7 uM after 48 hrs by CLSI method; method in brief: as §1
Pichia kudriavzevii = experiment: Antifungal activity against Candida krusei ATCC 6258 at 187.7 uM after 48 hrs by CLSI method; method in brief: as §2
Cryptococcus neoformans [9] = experiment: Antifungal activity against Cryptococcus neoformans ATCC 90113 at 187.7 uM after 72 hrs by CLSI method
Method in brief: (§4)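 SD broth replaced RPMI because growth in RPMI was poor; other CLSI conditions were kept. Inoculum was 1.5 × 10³ CFU/ml from colonies on SD agar, checked by plating. Twofold serial dilutions (11 concentrations) in 20% DMSO-saline were tested in duplicate. OD530 was read before and after incubation at 35°C for 72 h. Percent growth gave IC50; the MIC is the lowest concentration with no detectable growth.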

Candida albicans [10] = experiment: Antifungal activity against Candida albicans ATCC 60193 at 169.8 uM after 48 hrs by CLSI method; method in brief: as §1
Candida albicans [11] = experiment: Antifungal activity against Candida albicans ATCC 90028 at 169.8 uM after 48 hrs by CLSI method; method in brief: as §1
Candida albicans [12] = experiment: Antifungal activity against Candida albicans ATCC 200955 at 169.8 uM after 48 hrs by CLSI method; method in brief: as §1
Candida parapsilosis [13] = experiment: Antifungal activity against Candida parapsilosis ATCC 22019 at 169.8 uM after 48 hrs by CLSI method; method in brief: as §2
Cryptococcus neoformans [14] = experiment: Antifungal activity against Cryptococcus neoformans ATCC 90113 at 169.8 uM after 72 hrs by CLSI method; method in brief: as §4
Aspergillus niger [15] = experiment: Antifungal activity against Aspergillus niger ATCC 16404 at 169.8 uM after 48 hrs by CLSI method
Candida albicans [16] = experiment: Antifungal activity against Candida albicans ATCC 60193 at 168.9 uM after 48 hrs by CLSI method; method in brief: as §1
Candida albicans [17] = experiment: Antifungal activity against Candida albicans ATCC 90028 at 168.9 uM after 48 hrs by CLSI method; method in brief: as §1
Candida albicans [18] = experiment: Antifungal activity against Fluconazole resistant Candida albicans isolate 1 at 168.9 uM after 48 hrs by CLSI method; method in brief: as §3
Candida albicans [19] = experiment: Antifungal activity against Fluconazole resistant Candida albicans isolate 17 at 168.9 uM after 48 hrs by CLSI method; method in brief: as §3
Nakaseomyces glabratus [20] = experiment: Antifungal activity against Candida glabrata ATCC 90030 at 168.9 uM after 48 hrs by CLSI method; method in brief: as §1
Candida tropicalis = experiment: Antifungal activity against Candida tropicalis ATCC 750 at 168.9 uM after 48 hrs by CLSI method; method in brief: as §2
Aspergillus flavus = experiment: Antifungal activity against Aspergillus flavus ATCC 204304 at 168.9 uM after 48 hrs by CLSI method
Aspergillus niger [21] = experiment: Antifungal activity against Aspergillus niger ATCC 16404 at 168.9 uM after 48 hrs by CLSI method
[22] = test system: Trichophyton mentagrophytes; experiment: Antifungal activity against Trichophyton mentagrophytes ATCC 9533 at 168.9 uM after 5 days by CLSI method
Trichophyton rubrum [23] = experiment: Antifungal activity against Trichophyton rubrum ATCC 10218 at 168.9 uM after 5 days by CLSI method
Candida albicans [24] = experiment: Antifungal activity against Fluconazole resistant Candida albicans isolate 1 at 9.4 uM after 48 hrs by CLSI method; method in brief: as §3
Candida albicans [25] = experiment: Antifungal activity against Fluconazole resistant Candida albicans isolate 17 at 9.4 uM after 48 hrs by CLSI method; method in brief: as §3
Aspergillus fumigatus [26] = experiment: Antifungal activity against Aspergillus fumigatus ATCC 204305 at 9.4 uM after 48 hrs by CLSI method
Method in brief: (§5)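 Aspergillus growth on 1–6-week potato dextrose slants scraped and Miracloth-filtered. Inoculum sized by OD630 curve to 2.7 × 10⁴ CFU/ml (final) in 5% Alamar blue-RPMI 1640 (MOPS, pH 7.0). Duplicate twofold dilutions from 20% DMSO-saline. 35°C for 48 h. Fluorescence 544/590 nm read before and after. Percent inhibition taken at the highest test concentration.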

Aspergillus fumigatus [27] = experiment: Antifungal activity against Aspergillus fumigatus ATCC 90906 at 9.4 uM after 48 hrs by CLSI method; method in brief: as §5
Aspergillus niger [28] = experiment: Antifungal activity against Aspergillus niger ATCC 16404 at 9.4 uM after 48 hrs by CLSI method; method in brief: as §5
Trichophyton rubrum [29] = experiment: Antifungal activity against Trichophyton rubrum ATCC 10218 at 9.4 uM after 5 days by CLSI method
Method in brief: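 Trichophyton growth scraped from 1–6-week potato dextrose slants and filtered through Miracloth. Inoculum 2.7 × 10⁴ CFU/ml (final) in 5% Alamar blue-RPMI 1640 buffered with MOPS, pH 7.0. Duplicate twofold dilutions from 20% DMSO-saline. Incubated 35°C for 5 days. Fluorescence read at 544 nm excitation, 590 nm emission. Inhibition assessed at the highest test concentration.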

Measured: Activity

CCCCCCCCCC#CCCCCC(=O)O
inactive: Nakaseomyces glabratus [1] | Candida parapsilosis [2] | Cryptococcus neoformans [3]

CCCCCCCCCCC#CCCCCC(=O)O
inactive: Candida albicans [4] | Candida albicans [5] | Candida albicans [6] | Candida albicans [7] | Nakaseomyces glabratus [8] | Pichia kudriavzevii | Cryptococcus neoformans [9]

CCCCCCCCCCCCC#CCCCCC(=O)O [6-NONADECYNOIC ACID]
inactive: Candida albicans [10] | Candida albicans [11] | Candida albicans [12] | Candida parapsilosis [13] | Cryptococcus neoformans [14] | Aspergillus niger [15]

CCCCCC#CCC#CCC#CCC#CCCCC(=O)O
inactive: Candida albicans [16] | Candida albicans [17] | Candida albicans [18] | Candida albicans [19] | Nakaseomyces glabratus [20] | Candida tropicalis | Aspergillus flavus | Aspergillus niger [21] | [22] | Trichophyton rubrum [23]

CC(=O)N1CCN(c2ccc(OCC3COC(Cn4ccnc4)(c4ccc(Cl)cc4Cl)O3)cc2)CC1 (configuration not stated) [KETOCONAZOLE]
inactive: Candida albicans [24] | Candida albicans [25] | Aspergillus fumigatus [26] | Aspergillus fumigatus [27] | Aspergillus niger [28] | Trichophyton rubrum [29]
